The source of these data is publication PMC6022754 (Bioorganic & medicinal chemistry letters, 2017).

pEC50: −log10 of the molar value.

Series [1] concerns human colon tumor xenograft. The following applies: human colon tumor xenograft model; cited from earlier work.
Series [2] in a line: computed physicochemical properties. The following applies: LipE = pCC50 (HT29) – logD (at pH 7.4). A digest of the protocol: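 Lipophilic efficiency: CC50 taken from whole-cell HT29 growth-inhibition screening, not an enzymatic target-based assay. The value is converted to pCC50, and logD at pH 7.4 is subtracted from it.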
The subject of series [3] is MDA-MB-231 breast cancer cell line. The experiment in a line: quantitative high-throughput screening, MDA-MB-231 cell growth inhibition. It counts as cell-based. The following applies: MDA-MB-231 cells, vs SSA (1).
Series [4] relates to PC3 prostate cancer cell line. The experiment in a line: quantitative high-throughput screening, PC3 cell growth inhibition. Type of series: cell-based. The following applies: PC3 cells, vs SSA (1).
Series [5] has as its system HT29 colorectal carcinoma cell line. The experiment in a line: quantitative high-throughput screening, HT29 cell growth inhibition. It counts as cell-based. The conditions noted are these: HT29 cells, vs SSA (1).
Series [6] can be described thus: BJ cell cytotoxicity counter screen. Type of series: cell-based. The following applies: human, BJ cells (normal human foreskin fibroblast cell line).

With `CSc1ccc(/C=C2/C(C)=C(CC(=O)NCCN(C)C)c3cc(F)ccc32)cc1` [Compound 1, sulindac sulfide amide], the “in vivo antitumor activity” value in series [1] is “comparable to sulindac”. This compound also yielded a LipE in series [2] of 1.78.

As to `CSc1ccc(/C=C2/C(C)=C(CC(=O)NCCCN(C)C)c3cc(F)ccc32)cc1` [Compound 2], the “reduction of activity compared to lead compound 1, MDA-MB-231” value in series [3] is reported as 2 fold. Moreover, the “reduction of activity compared to lead compound 1, PC3” value in series [4] is given as 2 fold. The “reduction of activity compared to lead compound 1, HT29” value in series [5] was 4 fold.

What is called pEC50 is the negative decadic logarithm of the EC50, by convention in mol/L. Higher therefore signals a low EC50. The compound `CCN(CC)CCCNC(=O)CC1=C(C)/C(=C/c2ccc(SC)cc2)c2ccc(F)cc21` [Compound 4] had a pEC50 in series [6] of less than 5.12.

`CSc1ccc(/C=C2/C(C)=C(CC(=O)N(C)CCN(C)C)c3cc(F)ccc32)cc1` [Compound 5] had a pEC50 in series [6] of less than 5.12.

Compound `CC1=C(CC(=O)NCCCN(C)C)c2cc(F)ccc2/C1=C\c1nc2ccccc2s1` [Compound 33] gave a pEC50 in series [6] of less than 5.12.

`CC1=C(CC(=O)N(C)CCN(C)C)c2cc(F)ccc2/C1=C\c1nc2ccccc2s1` [Compound 35]: in series [6], the pEC50 was less than 5.12.

Compound `CSc1ccc(/C=C2/C(C)=C(CC(=O)NCCC3CCCN3C)c3cc(F)ccc32)cc1` (centres unmarked) [Compound 41] displayed a LipE in series [2] of more than 3.

In series [6], `CSc1ccc(/C=C2/C(C)=C(CC(=O)N3CCC[C@H]3CN3CCCC3)c3cc(F)ccc32)cc1` [Compound 43] showed a pEC50 of less than 5.12.

`CSc1ccc(/C=C2/C(C)=C(CC(=O)N3CCN(CCCN(C)C)CC3)c3cc(F)ccc32)cc1` [Compound 44] showed a pEC50 in series [6] of less than 5.12.

In turn, `CSc1ccc(/C=C2/C(C)=C(CC(=O)N3CCN(CCN(C)C)CC3)c3cc(F)ccc32)cc1` [Compound 45] had a pEC50 in series [6] of less than 5.12.

`CSc1ccc(/C=C2/C(C)=C(CC(=O)N3CCN(c4ccncc4)CC3)c3cc(F)ccc32)cc1` [Compound 46]: the pEC50 in series [6] was less than 5.12.

For the compound `CSc1ccc(/C=C2/C(C)=C(CC(=O)N3CCCN(C)CC3)c3cc(F)ccc32)cc1` [Compound 50], in series [6], the pEC50 is less than 5.12.

As for `COc1cc(/C=C2/C(C)=C(CC(=O)N3CCN(c4ccncc4)CC3)c3cc(F)ccc32)cc(OC)c1OC` [Compound 59], in series [6], the pEC50 was less than 5.12.

The compound `CC1=C(CC(=O)NCCN2CCCC2)c2cc(F)ccc2/C1=C\c1nc2ccccc2s1` [Compound 61] yielded a LipE in series [2] of more than 3. Moreover, the pEC50 in series [6] was less than 5.12.

Take `CC1=C(CC(=O)N2CCN(CCCN(C)C)CC2)c2cc(F)ccc2/C1=C\c1nc2ccccc2s1` [Compound 62]: the LipE in series [2] was more than 3. In addition, the pEC50 in series [6] is less than 5.12.

On to `CC1=C(CC(=O)N2CCN(c3ccncc3)CC2)c2cc(F)ccc2/C1=C\c1nc2ccccc2s1` [Compound 63], for which the pEC50 in series [6] is less than 5.12.

Turning to `CSc1ccc(/C=C2/C(C)=C(CC(=O)NCc3ccccc3)c3cc(F)ccc32)cc1` [Compound 72], in series [3], the “reduction of activity compared to lead compound 1, MDA-MB-231” value amounted to 1.5 fold. Further, in series [4], the “reduction of activity compared to lead compound 1, PC3” value amounted to 4 fold. Also, in series [5], the “reduction of activity compared to lead compound 1, HT29” value came out at 4 fold.

With `CC1=C(CC(=O)NCc2ccccc2)c2cc(F)ccc2/C1=C\c1ccc([S+](C)[O-])cc1` (centres unmarked) [Compound 79], in series [6], the pEC50 is less than 5.12.

`COc1cc(/C=C2/C(C)=C(CC(=O)N(C)CCN(C)C(=O)[C@@H](N)C(C)C)c3cc(F)ccc32)cc(OC)c1OC` [Compound 89] had a pEC50 in series [6] of less than 5.12.
